According to ChEMBL document CHEMBL4513216, “Probing the Open Global Health Chemical Diversity Library for Multistage-Active Starting Points for Next-Generation Antimalarials” (ACS Infect Dis, 2020):

Assay: Toxicity liver stage against HepG2, at 10uM
Type: cell-based
Design: test concentration 10 uM, cell line HepG2-A16-CD81EGFP
Settings: human, HepG2-A16-CD81EGFP cells; read-out: INHIBITION
Summary of the method: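 Uninfected HepG2-A16-CD81EGFP cells, 3 × 10^3 per well, 1536-well, plated on prespotted compound at 10 μM final, parasite-free screening media added to match infected plates; puromycin 10 μM positive, DMSO 0.5% negative; run in parallel with 48 h PbLuc assay at 37 °C, 5% CO2; viability by CellTiter-Glo luminescence, normalized to controls.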
COCCOc1ccc(CNc2cnc3ccccc3n2)cn1 showed a cytotoxicity at 10 µM of 8.15%. CN1CCN(C(=O)c2cn(Cc3ccccc3)c3ncccc23)CC1 showed a cytotoxicity at 10 µM of -6.63%. In the case of CC(C)(C)C(=O)NCCn1ccc(-c2ccccn2)n1, the cytotoxicity at 10 µM is reported as 6.47%. O=C1NCCC12CN(CC1CC1)CC21CCNCC1 (centres undefined) gave a cytotoxicity at 10 µM of -5.31%. Molecule Cc1cccc(N2CC[C@@H]3[C@@H](CO[C@H]3CNC(=O)c3ccco3)C2)n1 has a cytotoxicity at 10 µM of -1.67%. Cc1csc([C@@H]2C[C@@H]3CCN(C(=O)c4cnccn4)C[C@H]3O2)n1 gave a cytotoxicity at 10 µM of 2.08%. O=C(c1cnc2ccc(F)cc2c1NCc1ccccn1)N1CCCC1 showed a cytotoxicity at 10 µM of 3%. In the case of Cc1noc(C2CCCCN2C(=O)NC2CCCC2)n1 (centres undefined), the cytotoxicity at 10 µM is reported as 2.4%. Work on CCOC(=O)c1sc(NC(=O)C(C)(C)C)c(C#N)c1C yielded a cytotoxicity at 10 µM of 9.04%. For CCN1C(=O)C(C)(C)c2cc(NC(=O)c3ccn(CC)n3)ccc21, the cytotoxicity at 10 µM was 9.65%. In the case of CCn1cc(S(=O)(=O)N2CCCC3(CC=CNC3=O)C2)c(C)n1 (centres undefined), the cytotoxicity at 10 µM is reported as -7.56%. Molecule OCC(CO)N1CCC(c2nccnc2Nc2cnccn2)CC1 has a cytotoxicity at 10 µM of -10.5%. In the case of CC(=O)N1CCN([C@@H]2CN(C(=O)Cc3ccccc3C)C[C@H]2O)CC1, the cytotoxicity at 10 µM is reported as -6.94%. For CN(C)c1cc(C2CCCN(S(=O)(=O)c3cn(C)cn3)C2)ccn1 (centres undefined), the cytotoxicity at 10 µM was -14.4%. Work on CC(C)(C)C(O)CN1CCN(Cc2cccc(C#N)c2)CC1 (centres undefined) yielded a cytotoxicity at 10 µM of 3.7%. With Cc1nc2cc(F)cc(C(=O)N3CCN(CC(C)O)CC3)c2nc1C (centres undefined) the cytotoxicity at 10 µM was 4.5%. Work on CC(c1ccc(S(N)(=O)=O)cc1)N(C)C(=O)c1ccccc1I (centres undefined) yielded a cytotoxicity at 10 µM of -0.629%. Molecule c1cc(-c2noc(-c3cc(C4CC4)[nH]n3)n2)cc(N2CCCCC2)n1 has a cytotoxicity at 10 µM of 3.05%. With CCn1c(C)nnc1CN(C)C1CCN(Cc2sc(C)nc2C)C1 (centres undefined) the cytotoxicity at 10 µM was 6.47%. For CC1CN(C(=O)Nc2cccc(CN3CCOC3=O)c2)CCO1 (centres undefined), the cytotoxicity at 10 µM was -7%. For Cc1c(C(=O)NC2(C#N)CCCC2)nnn1-c1ccccc1Cl, the cytotoxicity at 10 µM was -6.75%. For CC(C)c1nsc(N2CCn3c(nnc3C(F)(F)F)C2)n1, the cytotoxicity at 10 µM was 5.83%. For Cc1cc(CN2CCN(S(=O)(=O)c3c(C)c(Cl)cc(C)c3Cl)CC2)on1, the cytotoxicity at 10 µM was -8.87%. For CC(O)CNc1nc(-c2cccnc2)nc2c1CCC2 (centres undefined), the cytotoxicity at 10 µM was 9.8%. With COCC1CN(C(=O)Nc2cc(Cl)cc(Cl)c2)CCO1 (centres undefined) the cytotoxicity at 10 µM was -4.44%. In the case of CCC(C)CN(C)C(=O)NCc1ccccc1-n1cccn1 (centres undefined), the cytotoxicity at 10 µM is reported as 8.75%. O=C(NCC1CC1)C1CSCN1S(=O)(=O)c1cccc(F)c1 (centres undefined) gave a cytotoxicity at 10 µM of -14.3%. COc1ccc2c(c1)OCC(Cc1cc(N3CCCC3)cnn1)C2 (centres undefined) gave a cytotoxicity at 10 µM of -18.1%. Work on CCc1ccc(CN2CCCC(c3nn(C)c(=O)n3CC)C2)nc1 (centres undefined) yielded a cytotoxicity at 10 µM of 1.93%. Work on CCn1c(-c2ccccc2)nn(CC(=O)NCCc2ccc(C)s2)c1=O yielded a cytotoxicity at 10 µM of 7.69%. CSCCCN1CCc2nc(N(C)C)nc(N3CCC(O)CC3)c2C1 showed a cytotoxicity at 10 µM of -4.67%. Work on Cc1cc(CC(=O)N2CCN(CC(C)C)[C@@H]3CS(=O)(=O)C[C@@H]32)ccc1F yielded a cytotoxicity at 10 µM of -2.22%. Work on Cn1ccnc1-c1ccc(NCC2COCCO2)nn1 (centres undefined) yielded a cytotoxicity at 10 µM of 9.3%. Molecule CCOC(=O)N1CCN(CC(=O)Nc2nnc(CC)s2)CC1 has a cytotoxicity at 10 µM of -8.94%. In the case of COc1ccccc1[C@@H]1CN(CC(=O)N2CCCCC2)C[C@H]1C(=O)O, the cytotoxicity at 10 µM is reported as -2.82%. CS(=O)(=O)N1CCC(c2nnc(Cn3ccnc3)n2C2CC2)CC1 showed a cytotoxicity at 10 µM of -1.24%. CCCN(CC)c1cc(C2CCNCC2)nc(C)n1 showed a cytotoxicity at 10 µM of -7.33%. For Cc1cc(CN2CCN(C(=O)NCc3cccs3)CC2)no1, the cytotoxicity at 10 µM was -11.6%. Cc1cnn(CC2CCCCN2C(=O)c2n[nH]c3ccccc23)c1 (centres undefined) gave a cytotoxicity at 10 µM of -8.25%. For Cc1cnc(CN(C)C2CCN(Cc3nnc(C4CC4)o3)C2)o1 (centres undefined), the cytotoxicity at 10 µM was 5.25%. Work on O=C(CCCOc1cccc(F)c1)N1CCCC(n2cccn2)C1 (centres undefined) yielded a cytotoxicity at 10 µM of -16%. Cn1cc(CN2CCC[C@]3(C(=O)O)CN(c4ncccn4)C[C@@H]3C2)cn1 showed a cytotoxicity at 10 µM of 4.89%. Molecule O=C(N1CCOCC1)N1C[C@@H]2CC[C@H]1CN(C1Cc3ccccc3C1)C2 has a cytotoxicity at 10 µM of -4.55%. COCCOCC1(CNCc2ccc(F)cc2)C[C@@H](O)[C@@H](O)C1 (some centres undefined) gave a cytotoxicity at 10 µM of -3.1%.
